Data taken from publication PMC3594358 (Nature structural & molecular biology, 2013).

Key:
[1] = tested on: 53BP1 −/− mouse embryonic fibroblasts; assay: Metaphase spreads, radial chromosomes, 53BP1 −/− MEFs; assay type: cell-based; conditions: TIP60 siRNA + Olaparib; 53BP1 −/− vs 53BP1 +/+ MEFs
Summary of the method: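 53BP1+/+ and 53BP1−/− MEFs were transfected with control or mouse TIP60 siRNA using RNAiMax, analysed 48–72 h later, and treated with Olaparib. Cells were arrested with 0.5 μM nocodazole for 3–4 h, swollen in 75 mM KCl, fixed on ice in 3:1 methanol/acetic acid, dropped onto slides at 55°C and Giemsa-stained. Metaphases were scored for radial chromosomes, with significance by Fisher's exact test.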

[2] = tested on: U2OS cells; assay: Survival following Olaparib; assay type: cell-based; conditions: percentage survival
[3] = tested on: BRCA1 mutant cells; conditions: ref [39],[40], cited from earlier work
[4] = tested on: 53BP1 IRIF in U2OS cells; assay: 53BP1 IRIF; assay type: cell-based; conditions: HDACi 5 hours prior to 10 Gy IR (TSA 0.5 µM), fixed 5 hours later
Summary of the method: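 U2OS cells on coverslips were fixed and permeabilized, then incubated with primary antibody against 53BP1, washed in PBST, and incubated with secondary antibody. Coverslips were mounted in DAPI-containing medium. Images were captured on the same day at equal exposure in 8-bit grayscale and analysed on unmodified images.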

[5] = tested on: H4ac; assay: ChIP-qPCR H4ac at U2OS-DSB-reporter locus; assay type: cell-based; conditions: 0.5 μM TSA vs DMSO; DSBs induced by mCherry-LacI-FokI
Summary of the method: (§1)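 U2OS-DSB-reporter cells were given 0.5 μM TSA or DMSO, for 5 h where stated, and DSBs were induced by mCherry-LacI-FokI. Cells were formaldehyde-crosslinked, and chromatin was sonicated to 200–500 bp and immunoprecipitated overnight at 4°C with antibody to 53BP1, BRCA1 or H4ac. After washing and de-crosslinking, SYBR Green qPCR was run at reporter primer sets, quantified against diluted-input standard curves, with S.E.M. and Student t test.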

[6] = tested on: BRCA1; assay: ChIP-qPCR BRCA1 at U2OS-DSB-reporter locus; assay type: cell-based; conditions: 0.5 μM TSA for 5 hours vs DMSO; DSBs induced by mCherry-LacI-FokI
Summary of the method: as §1

[7] = tested on: 53BP1; assay: ChIP-qPCR 53BP1 at U2OS-DSB-reporter locus; assay type: cell-based; conditions: 0.5 μM TSA, 5 hours before DSB induction by mCherry-LacI-FokI; locus p4
Summary of the method: as §1

[8] = tested on: BRCA1 and 53BP1 at subtelomeric chromatin in 293T cells; assay: ChIP BRCA1 and 53BP1 at subtelomeric regions, TRF1-FokI; assay type: cell-based; conditions: 293T cells expressing TRF1-FokI, TSA treatment
Summary of the method: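 293T cells were transfected with a TRF1-FokI plasmid; controls lacked TRF1-FokI. 16 h later cells were cross-linked in 1% formaldehyde for 10 min and quenched with 0.125 M glycine. Chromatin was sonicated to 200–500 bp and immunoprecipitated overnight at 4°C with BRCA1 or 53BP1 antibodies on protein A agarose. After salt/LiCl/TE washes, chromatin was de-crosslinked overnight at 65°C, then subtelomeric SYBR Green qPCR against input standard curves.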

[9] = tested on: H4K20me2 in U2OS cells; assay: Immunoblot of total H4K20me2; assay type: cell-based; conditions: acid-eluted histones from U2OS cells, 0.5 μM TSA, 5 hours
[10] = tested on: RPA; assay: RPA accumulation at LacI-FokI DSBs; assay type: cell-based; conditions: U2OS-DSB-reporter cells; TSA 0.5 μM vs DMSO; 200 cells per group, at least 2 independent experiments
Summary of the method: (§2)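 U2OS cells carrying the LacI-FokI DSB reporter were grown in DMEM with 10% calf serum and siRNA-transfected, then analysed 48–72 h later. DSBs were induced with mCherry-LacI-FokI, with DMSO or 0.5 μM TSA. Coverslips were fixed, permeabilised and immunostained for RPA or Rad51, then mounted with DAPI. The mCherry signal marked the damaged area, where focus presence or intensity was scored after background subtraction per cell.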

[11] = tested on: Rad51; assay: Rad51 accumulation at LacI-FokI DSBs; assay type: cell-based; conditions: U2OS-DSB-reporter cells; TSA 0.5 μM vs DMSO; 200 cells per group, at least 2 independent experiments
Summary of the method: as §2

[12] = tested on: 53BP1-Tudor; assay: NMR titration of 53BP1-Tudor with H4 peptide; assay type: binding
Summary of the method: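 0.3 mM 15N-labelled 53BP1-Tudor titrated with unlabelled H4 peptide (synthetic H4K20me2, aa 14-27) from a 15 mM stock and followed by 1H-15N HSQC. In the reverse titration, 0.5 mM 13C/15N-labelled recombinant H4KC20me2 (aa 14-27, dimethyl-lysine analogue) received unlabelled Tudor from a 5 mM stock and was followed by 1H-13C HSQC.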

**Q.** With `O=C(c1cc(Cc2n[nH]c(=O)c3ccccc23)ccc1F)N1CCN(C(=O)C2CC2)CC1` [Olaparib] as the compound, how does the “impact of TIP60 knockdown on radial chromosome formation by 53BP1 nullizygosity” value [1] read?
**A.** strongly mitigated

**Q.** What about the “sensitivity to Olaparib, TIP60 deficiency with accompanying 53BP1 knockdown” value ([2]; TIP60 and 53BP1 siRNA) of the same compound?
**A.** reversed

**Q.** What about the “sensitivity to Olaparib, TIP60 deficiency” value ([2]; TIP60 siRNA) of the same compound?
**A.** hypersensitivity

**Q.** And the “sensitivity to Olaparib, BRCA1 mutation with 53BP1 nullizygosity” value ([3]; BRCA1 mutation and 53BP1 nullizygosity)?
**A.** reversed

**Q.** What about the “sensitivity to Olaparib, BRCA1 mutation” value ([3]; BRCA1 mutation) of the same compound?
**A.** hypersensitivity

**Q.** With `CC(/C=C/C(=O)NO)=C\[C@@H](C)C(=O)c1ccc(N(C)C)cc1` [TSA, trichostatin A] as the compound, how does the “53BP1 IRIF” value [4] read?
**A.** strongly reduced

**Q.** And the “H4 acetylation (H4ac)” value [5]?
**A.** elevated

**Q.** And the “increase in BRCA1 occupancy” value [6]?
**A.** ~4 fold

**Q.** And the 53BP1 association [7]?
**A.** diminished

**Q.** And the “response of BRCA1 and 53BP1 at subtelomeric chromatin” value [8]?
**A.** divergent response

**Q.** And the “total H4K20me2” value [9]?
**A.** did not affect

**Q.** What about the “RPA accumulation at the LacI-FokI reporter after RVB1 or TIP60 knockdown” value [10] of the same compound?
**A.** restored

**Q.** What about the “Rad51 accumulation at the LacI-FokI reporter after RVB1 or TIP60 knockdown” value [11] of the same compound?
**A.** restored

**Q.** With “H4K20me2: H4K20me2 peptide (aa 14-27) chemically synthesized” as the compound, how does the “shifts of Trp1495 side chain resonances” value ([12]; ^1H-^13C HSQC, 298 K, pH 7.0) read?
**A.** large downfield shifts

**Q.** What about the “downfield shift of Trp1495 indole HN proton” value ([12]; ^1H-^15N HSQC, 0.3 mM ^15N-labeled 53BP1-Tudor, 298 K, 25 mM sodium phosphate, pH 7.0) of the same compound?
**A.** 0.8 p.p.m.

**Q.** And the “changes in chemical shift of 53BP1-Tudor binding cage residues (Trp1495, Tyr1502, Phe1519, Asp1521, Tyr1523)” value ([12]; ^1H-^15N HSQC, 298 K, 25 mM sodium phosphate, pH 7.0)?
**A.** pronounced changes in chemical shift

**Q.** Which “Trp1495 indole HN shift, in words” value ([12]; ^1H-^15N HSQC, 53BP1-Tudor titrated with non-methylated peptide, vs H4K20me2) does the source give for “non-methylated H4K20 peptide: corresponding non-methylated peptide, control” here?
**A.** markedly reduced
